Experimental data: ChEMBL document CHEMBL3875197, “Design, synthesis and pharmacological evaluation of 4-hydroxyphenylglycine and 4-hydroxyphenylglycinol derivatives as GPR88 agonists” (Bioorg Med Chem, 2017)
pEC50: −log10 of the molar value. Activity calls are given as the source filed them. The rule behind the calls is not given here.

Columns and labels:
[1] = target: T1, G protein-coupled receptor 88 (Homo sapiens, UniProt Q9GZN0); test: Agonist activity at PPLS-HA-tagged-GPR88 (unknown origin) expressed in CHO cells assessed as inhibition of forskolin-stimulated cAMP production measured after 30 mins by TR-FRET assay; type: functional, cell-based
[2] = target: T1, G protein-coupled receptor 88; test: Agonist activity at PPLS-HA-tagged-GPR88 (unknown origin) expressed in CHO cells assessed as inhibition of forskolin-stimulated cAMP production at 1 uM measured after 30 mins by TR-FRET assay; type: functional, cell-based
Summary of the method: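 Stable PPLS-HA-GPR88 CHO cells lifted with versene, 4,000 cells/well in HBSS with 5 mM HEPES, 0.1% BSA and 0.5 mM IBMX (pH 7.4). Single 1 μM test compound plus forskolin (300 nM at 4× final), 30 min at RT. Eu-cAMP tracer and ULight-anti-cAMP added, TR-FRET read (ex 337 nm) after 1 h at RT. Activity expressed as percentage of reference-agonist TR-FRET signal.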

T1 sequence (Q9GZN0 whole entry): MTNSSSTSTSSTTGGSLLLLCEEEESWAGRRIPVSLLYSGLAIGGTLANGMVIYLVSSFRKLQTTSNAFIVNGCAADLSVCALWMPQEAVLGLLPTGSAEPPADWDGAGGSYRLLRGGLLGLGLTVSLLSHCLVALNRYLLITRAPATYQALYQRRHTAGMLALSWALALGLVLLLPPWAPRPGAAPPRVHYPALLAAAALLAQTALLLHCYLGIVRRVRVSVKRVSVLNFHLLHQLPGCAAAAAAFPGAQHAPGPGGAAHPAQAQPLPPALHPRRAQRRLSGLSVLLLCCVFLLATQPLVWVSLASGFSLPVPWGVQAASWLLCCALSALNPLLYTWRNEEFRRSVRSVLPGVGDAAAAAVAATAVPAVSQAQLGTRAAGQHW

Compound | pEC50 [1] | agonist activity call [2]
CCCC(C)COc1ccc([C@@H](NC(=O)[C@@H](C)c2ccccc2)C(=O)OC)cc1 (stereo not given in full) | 6.27 | Active
CCCC(C)COc1ccc([C@H](CO)NC(=O)CCCc2ccccc2)cc1 (stereo not given in full) | 5.84 | –
CCCC(C)COc1ccc([C@@H](NC(=O)Cc2ccc(C#N)cc2)C(=O)OC)cc1 (stereo not given in full) | < 5.00 | –
CCCC(C)COc1ccc([C@@H](NC(=O)Cc2ccc(C)cc2)C(=O)OC)cc1 (stereo not given in full) | 5.43 | –
CCCC(C)COc1ccc([C@H](CO)NC(=O)Cc2ccccc2)cc1 (stereo not given in full) | 6.31 | –
CCCC(C)COc1ccc([C@@H](NC(=O)Cc2cccc(F)c2)C(=O)OC)cc1 (stereo not given in full) | 5.41 | –
CCCC(C)COc1ccc([C@@H](NC(=O)Cc2ccccc2)C(=O)OC)cc1 (stereo not given in full) | 5.58 | Active
CCCC(C)COc1ccc([C@@H](NC(=O)Cc2ccccc2F)C(=O)OC)cc1 (stereo not given in full) | 5.10 | –
CCCC(C)COc1ccc([C@H](CO)NC(=O)CCc2ccccc2)cc1 (stereo not given in full) | 6.46 | –
CCCC(C)COc1ccc([C@@H](NC(=O)Cc2ccc(F)cc2)C(=O)OC)cc1 (stereo not given in full) | 5.23 | –
CCCC(C)COc1ccc([C@@H](NC(=O)[C@@H](CC)c2ccccc2)C(=O)OC)cc1 (stereo not given in full) | 6.23 | Active
CCCC(C)COc1ccc([C@@H](NC(=O)Cc2ccc(OC)cc2)C(=O)OC)cc1 (stereo not given in full) | 5.02 | –
CCCC(C)COc1ccc([C@@H](NC(=O)[C@H](C)c2ccccc2)C(=O)OC)cc1 (stereo not given in full) | – | Active
CCCC(C)COc1ccc([C@@H](NC(=O)[C@@H](C)c2ccccc2)C(=O)O)cc1 (stereo not given in full) | < 5.00 | –
CCCC(C)COc1ccc([C@H](CN=[N+]=[N-])NC(=O)[C@@H](C)c2ccccc2)cc1 (stereo not given in full) | 6.87 | –
CCCC(C)COc1ccc([C@@H](NC(=O)C(C)C2CCCCC2)C(=O)OC)cc1 (mixture of isomers) | < 5.00 | –
CCCC(C)COc1ccc([C@H](CO)NC(=O)[C@@H](CC)c2ccccc2)cc1 (stereo not given in full) | 6.84 | –
